Reference: ChEMBL document CHEMBL1212762, “In vivo activity of ceftobiprole in murine skin infections due to Staphylococcus aureus and Pseudomonas aeruginosa” (Antimicrob Agents Chemother, 2010)

Key:
[1] = fT>MIC in Staphylococcus aureus OC 4172 infected sc dosed SKH1 mouse administered in 24 hrs dosing interval; type: functional
Outline: (§1)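 Plasma levels came from female hairless SKH1 mice given single s.c. doses at the nape 24 h after flank s.c. infection with Cytodex beads. S. aureus work used immunocompetent mice. P. aeruginosa work used mice made neutropenic with cyclophosphamide i.p., 150 mg/kg at day −5 and 100 mg/kg at day −1. Drug assayed by HPLC with diode-array detection. Noncompartmental analysis.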

[2] = fT>MIC in Pseudomonas aeruginosa OC 4354 infected sc dosed SKH1 mouse administered in 24 hrs dosing interval; type: functional; outline: as §1
Staphylococcus aureus [3] = experiment: Antimicrobial activity against methicillin-resistant Staphylococcus aureus OC 8525 infected in SKH1 mouse assessed as log change in bacterial colony forming unit per gram of skin tissue at 100 mg/kg/day, sc (reference value: 0.8 deltalog CFU); type: functional; conditions: route subcutaneous
Outline: (§2)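 Female hairless immunocompetent SKH1 mice were anaesthetised and injected s.c. with 0.2 ml Cytodex bead inoculum (0.1% vol/vol beads in BHI; 6.7–7.0 log10 CFU/mouse): MSSA OC 4172 in the left flank, MRSA OC 8525 in the right. Drug was given at 1, 3, 25 and 27 h post-infection. At 48 h, flank lesions were excised, weighed and homogenised in saline, then plated on TSA (18 h, 37°C). The value is Δlog CFU/g versus the inoculum, from 5 mice/dose, run twice and pooled.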

Staphylococcus aureus [4] = experiment: Antimicrobial activity against methicillin-resistant Staphylococcus aureus OC 8525 assessed as inhibition of growth by broth microdilution method; type: functional
[5] = fT>MIC in Pseudomonas aeruginosa OC 4354 infected sc dosed SKH1 mouse at 50 mg/kg, sc administered twice at 1 and 3 hrs after infection; type: functional; conditions: route subcutaneous
[6] = Tmax in immunocompetent SKH1 mouse plasma at 50 mg/kg, sc; type: ADME, organism-based; design: dose 50 mg/kg, route subcutaneous
Outline: (§3)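 Female SKH1 hairless mice, immunocompetent or cyclophosphamide-neutropenic, infected s.c. with MRSA OC 8525 or P. aeruginosa OC 4354 on the Cytodex beads (left flank), sterile beads on the right. Single dose 24 h later: s.c. at the nape, or linezolid 50 mg/kg oral. Plasma and skin (DMSO homogenate) sampled over time, HPLC with diode array.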

Staphylococcus aureus [7] = experiment: Antimicrobial activity against methicillin-resistant Staphylococcus aureus OC 8525 infected in SKH1 mouse assessed as log change in bacterial colony forming unit per gram of skin tissue at 25 mg/kg/day, sc (reference value: 0.8 deltalog CFU); type: functional; conditions: route subcutaneous
[8] = fT>MIC in Staphylococcus aureus OC 8525 infected sc dosed SKH1 mouse administered in 24 hrs dosing interval; type: functional; outline: as §1
[9] = fT>MIC in Staphylococcus aureus Smith OC 4172 infected sc dosed SKH1 mouse at 50 mg/kg, sc administered twice at 1 and 3 hrs after infection; type: functional; conditions: route subcutaneous
[10] = Protein binding in mouse plasma; type: ADME, cell-free; conditions: read-out: PPB (converted)
Staphylococcus aureus [11] = experiment: Antimicrobial activity against methicillin-susceptible Staphylococcus aureus Smith OC 4172 infected in SKH1 mouse assessed as log change in bacterial colony forming unit per gram of skin tissue at 100 mg/kg/day, sc (reference value: 1.6 deltalog CFU); type: functional; conditions: route subcutaneous
Staphylococcus aureus [12] = experiment: Antimicrobial activity against methicillin-resistant Staphylococcus aureus OC 8525 infected in SKH1 mouse assessed as log change in bacterial colony forming unit per gram of skin tissue at 1.6 mg/kg/day, sc (reference value: 0.8 deltalog CFU); type: functional; conditions: route subcutaneous; outline: as §2
Plasma [13] = experiment: fAUC (0-infinity) in immunocompetent SKH1 mouse plasma at 50 mg/kg, sc; type: ADME, organism-based; design: dose 50 mg/kg, route subcutaneous; conditions: in vivo; outline: as §3
[14] = fT>MIC in Staphylococcus aureus OC 8525 infected sc dosed SKH1 mouse at 50 mg/kg, sc administered twice at 1 and 3 hrs after infection; type: functional; conditions: route subcutaneous
Staphylococcus aureus [15] = experiment: Antimicrobial activity against methicillin-susceptible Staphylococcus aureus Smith OC 4172 infected in SKH1 mouse assessed as log change in bacterial colony forming unit per gram of skin tissue at 25 mg/kg/day, sc (reference value: 1.6 deltalog CFU); type: functional; conditions: route subcutaneous; outline: as §2
Staphylococcus aureus [16] = experiment: Antimicrobial activity against methicillin-susceptible Staphylococcus aureus Smith OC 4172 infected in SKH1 mouse assessed as log change in bacterial colony forming unit per gram of skin tissue at 6.2 mg/kg/day, sc (reference value: 1.6 deltalog CFU); type: functional; conditions: route subcutaneous
Staphylococcus aureus [17] = experiment: Antimicrobial activity against methicillin-resistant Staphylococcus aureus OC 8525 infected in SKH1 mouse assessed as log change in bacterial colony forming unit per gram of skin tissue at 6.2 mg/kg/day, sc (reference value: 0.8 deltalog CFU); type: functional; conditions: route subcutaneous; outline: as §2
Plasma [18] = experiment: fCmax in immunocompetent SKH1 mouse plasma at 50 mg/kg, sc; type: ADME, organism-based; design: dose 50 mg/kg, route subcutaneous; conditions: in vivo; outline: as §3
Staphylococcus aureus [19] = experiment: Antimicrobial activity against methicillin-susceptible Staphylococcus aureus Smith OC 4172 infected in SKH1 mouse assessed as log change in bacterial colony forming unit per gram of skin tissue at 1.6 mg/kg/day, sc (reference value: 1.6 deltalog CFU); type: functional; conditions: route subcutaneous
[20] = fT>MIC in Pseudomonas aeruginosa OC 4351 infected sc dosed SKH1 mouse at 50 mg/kg, sc administered twice at 1 and 3 hrs after infection; type: functional; conditions: route subcutaneous
Staphylococcus aureus [21] = experiment: Antimicrobial activity against methicillin-susceptible Staphylococcus aureus OC 4172 assessed as inhibition of growth by broth microdilution method; type: functional
[22] = fT>MIC in Pseudomonas aeruginosa OC 4351 infected sc dosed SKH1 mouse administered in 24 hrs dosing interval; type: functional

Structure (SMILES): Cc1nnc(SCC2=C(C(=O)O)N3C(=O)[C@@H](NC(=O)Cn4cnnn4)[C@H]3SC2)s1 [CEFAZOLIN]
- fT>MIC [1]: 10.2%
- fT>MIC [2]: 3.3%
- deltalog10CFU (Staphylococcus aureus [3]): -0.3
- MIC (Staphylococcus aureus [4]): 16 µg/mL
- fT>MIC [5]: 0.8 h
- Tmax [6]: 7.5 min
- deltalog10CFU (Staphylococcus aureus [7]): -1.3
- fT>MIC [8]: 1.3%
- fT>MIC [9]: 2.4 h
- fraction unbound [10]: 0.19
- deltalog10CFU (Staphylococcus aureus [11]): -1.7
- deltalog10CFU (Staphylococcus aureus [12]): 0.6
- fAUC (Plasma [13]): 565 µg·min/mL
- fT>MIC [14]: 0.3 h
- deltalog10CFU (Staphylococcus aureus [15]): -2
- deltalog10CFU (Staphylococcus aureus [16]): 1.6
- deltalog10CFU (Staphylococcus aureus [17]): -1.2
- fCmax (Plasma [18]): 19 µg/mL
- deltalog10CFU (Staphylococcus aureus [19]): -0.6
- fT>MIC [20]: 1.5 h
- MIC (Staphylococcus aureus [21]): 0.5 µg/mL
- fT>MIC [22]: 6.4%
